Source: EPA's CvTdb concentration-time database
One block for each molecule: values may come before it.

Legend:
Rat [1] = experiment: concentration in liver after dosing; details: 1 h; dosed: Perfluorodecanoic acid; 10 mg/kg; oral; Female; Harlan Sprague Dawley
Rat [2] = experiment: concentration in kidney after dosing; details: 1 h; dosed: Perfluorodecanoic acid; 10 mg/kg; oral; Male; Harlan Sprague Dawley
Rat [3] = experiment: concentration in plasma after dosing; details: dosed: Perfluorodecanoic acid, 2 mg/kg, iv, Male, F344
Rat [4] = experiment: concentration in plasma after dosing; details: 10 min; dosed: Di-n-butyl phthalate; 50 mg/kg; oral; Male; Sprague-Dawley
Rat [5] = experiment: concentration in plasma after dosing; details: 10 h; dosed: Di-n-butyl phthalate; 100 mg/kg; oral; Male; Sprague-Dawley
Rat [6] = experiment: concentration in plasma after dosing; details: 0.5 h; dosed: Di-n-butyl phthalate; 100 mg/kg; oral; Male; Sprague-Dawley
Rat [7] = experiment: concentration in plasma after dosing; details: dosed: dichloroacetic acid, 100 mg/kg, oral, Male, F344
Rat [8] = experiment: concentration in plasma after dosing; details: 5 min; dosed: Wyeth-14643; 2.0 mg/kg; oral; Male; Sprague-Dawley
Rat [9] = experiment: concentration in plasma after dosing; details: dosed: Wyeth-14643, 2.0 mg/kg, oral, Male, Sprague-Dawley
Rat [10] = experiment: concentration in plasma after dosing; details: 0.25 h; dosed: Wyeth-14643; 2.0 mg/kg; iv; Male; Sprague-Dawley
Rat [11] = experiment: concentration in plasma after dosing; details: 1 h; dosed: Wyeth-14643; 1.0 mg/kg; oral; Male; Sprague-Dawley
Rat [12] = experiment: concentration in plasma after dosing; details: 2 h; dosed: Wyeth-14643; 2.0 mg/kg; iv; Male; Sprague-Dawley
dog = details: dosed: tetrachloroethylene, 72 ppm, inhalation, duration: 4 hr, male, beagle
Method in brief: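 Points were largely digitised from plot screenshots with WebPlotDigitizer or otherwise copied from tables, and they remain in the units each source reported. They come from published in vivo toxicokinetic studies and two structured collections. Sampling and analytical methods follow each source and were often not reported.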

Rat [13] = experiment: concentration in plasma after dosing; details: 1 h; dosed: Bis 2-Chloroethoxy Methane; 20 mg/kg; iv; Male; F344
Rat [14] = experiment: concentration in liver after dosing; details: 1 h; dosed: Bis 2-Chloroethoxy Methane; 20 mg/kg; iv; Female; F344
Rat [15] = experiment: concentration in plasma after dosing; details: 20 min; dosed: Bis 2-Chloroethoxy Methane; 20 mg/kg; iv; Female; F344
Rat [16] = experiment: concentration in heart after dosing; details: 10 min; dosed: Bis 2-Chloroethoxy Methane; 20 mg/kg; iv; Male; F344
Rat [17] = experiment: concentration in plasma after dosing; details: 4 h; dosed: Bis 2-Chloroethoxy Methane; 20 mg/kg; iv; Female; F344
Rat [18] = experiment: concentration in thymus after dosing; details: 10 min; dosed: Bis 2-Chloroethoxy Methane; 20 mg/kg; iv; Male; F344
Rat [19] = experiment: concentration in heart after dosing; details: 20 min; dosed: Bis 2-Chloroethoxy Methane; 20 mg/kg; iv; Male; F344
Rat [20] = experiment: concentration in liver after dosing; details: 10 min; dosed: Bis 2-Chloroethoxy Methane; 20 mg/kg; iv; Male; F344
Rat [21] = experiment: concentration in plasma after dosing; details: 5 h; dosed: Bis 2-Chloroethoxy Methane; 20 mg/kg; iv; Female; F344
Rat [22] = experiment: concentration in liver after dosing; details: 20 min; dosed: Bis 2-Chloroethoxy Methane; 20 mg/kg; iv; Male; F344
Rat [23] = experiment: concentration in thymus after dosing; details: 6 h; dosed: Bis 2-Chloroethoxy Methane; 20 mg/kg; iv; Male; F344
Rat [24] = experiment: concentration in plasma after dosing; details: dosed: Fluorotelomer alcohol 8+2, 12 mg/kg, oral, Male, Harlan Sprague Dawley
Rat [25] = experiment: concentration in plasma after dosing; details: dosed: Fluorotelomer alcohol 8+2, 12 mg/kg, iv, Male, F344
Rat [26] = experiment: concentration in plasma after dosing; details: dosed: Fluorotelomer alcohol 8+2, 12 mg/kg, oral, Male, Harlan Sprague Dawley; remark: listed apart in the source
Rat [27] = experiment: concentration in brain after dosing; details: 6 h; dosed: Fluorotelomer alcohol 8+2; 24 mg/kg; oral; Male; Harlan Sprague Dawley
Rat [28] = experiment: concentration in plasma after dosing; details: dosed: Fluorotelomer alcohol 8+2, 12 mg/kg, iv, Male, F344; remark: listed apart in the source
Rat [29] = experiment: concentration in liver after dosing; details: 2 h; dosed: Thiodiglycolic Acid; 20 mg/kg; iv; Male; Harlan Sprague Dawley
Rat [30] = experiment: concentration in thymus after dosing; details: 1 h; dosed: Thiodiglycolic Acid; 20 mg/kg; iv; Male; Harlan Sprague Dawley
Rat [31] = experiment: concentration in plasma after dosing; details: 20 min; dosed: Thiodiglycolic Acid; 20 mg/kg; iv; Female; Harlan Sprague Dawley
Rat [32] = experiment: concentration in liver after dosing; details: 10 min; dosed: Thiodiglycolic Acid; 20 mg/kg; iv; Female; Harlan Sprague Dawley
Rat [33] = experiment: concentration in heart after dosing; details: 8 h; dosed: Thiodiglycolic Acid; 20 mg/kg; iv; Female; Harlan Sprague Dawley
Rat [34] = experiment: concentration in plasma after dosing; details: 2 h; dosed: Thiodiglycolic Acid; 20 mg/kg; iv; Male; Harlan Sprague Dawley
Rat [35] = experiment: concentration in heart after dosing; details: 2 h; dosed: Thiodiglycolic Acid; 20 mg/kg; iv; Male; Harlan Sprague Dawley
Rat [36] = experiment: concentration in plasma after dosing; details: 1.5 h; dosed: Primidone; 80 mg/kg; oral; Female; F344

Compound: O=C(O)C(F)(F)C(F)(F)C(F)(F)C(F)(F)C(F)(F)C(F)(F)C(F)(F)C(F)(F)C(F)(F)F [Perfluorodecanoic acid]
concentration in liver (Rat [1]): 48900 ng/g
concentration in kidney (Rat [2]): 10800 ng/g
concentration in plasma (Rat [3]; 12 h): 5770 ng/mL
concentration in plasma (Rat [3]; 1200 h): 860 ng/mL

Compound: CCCCOC(=O)c1ccccc1C(=O)O [Mono-n-butyl phthalate]
concentration in plasma (Rat [4]): 26100 ng/mL
concentration in plasma (Rat [5]): 2010 ng/mL
concentration in plasma (Rat [6]): 55900 ng/mL

Compound: O=C(O)C(Cl)Cl [dichloroacetic acid]
concentration in plasma (Rat [7]; 10 min): 11900 ng/mL
concentration in plasma (Rat [7]; 4 h): 55600 ng/mL

concentration in plasma (Rat [8]): 405 ng/mL
concentration in plasma (Rat [9]; 0.25 h): 889 ng/mL
concentration in plasma (Rat [9]; 4 h): 160 ng/mL
concentration in plasma (Rat [10]): 17400 ng/mL
concentration in plasma (Rat [11]): 828 ng/mL
concentration in plasma (Rat [12]): 870 ng/mL
Compound: Cc1cccc(Nc2cc(Cl)nc(SCC(=O)O)n2)c1C

Compound: O=C(O)C(Cl)(Cl)Cl [trichloroacetic acid]
amount in urine after dosing (dog; 22 h): 4.04 mg
amount in urine after dosing (dog; 46 h): 1.08 mg
amount in urine after dosing (dog; 70 h): 1.11 mg

Compound: ClCCOCOCCCl [Bis 2-Chloroethoxy Methane]
concentration in plasma (Rat [13]): 1940 ng/mL
concentration in liver (Rat [14]): 343 ng/g
concentration in plasma (Rat [15]): 4820 ng/mL
concentration in heart (Rat [16]): 12300 ng/g
concentration in plasma (Rat [17]): 86.2 ng/mL
concentration in thymus (Rat [18]): 34400 ng/g
concentration in heart (Rat [19]): 7220 ng/g
concentration in liver (Rat [20]): 5360 ng/g
concentration in plasma (Rat [21]): 24.8 ng/mL
concentration in liver (Rat [22]): 3030 ng/g
concentration in thymus (Rat [23]): 19.5 ng/g

concentration in plasma (Rat [24]; 0.75 h): 294 ng/mL
concentration in plasma (Rat [24]; 12 h): 4.64 ng/mL
concentration in plasma (Rat [25]; 0.25 h): 1430 ng/mL
concentration in plasma (Rat [25]; 24 h): 10.2 ng/mL
concentration in plasma (Rat [26]; 5 min): 396 ng/mL
concentration in plasma (Rat [26]; 3 h): 196 ng/mL
concentration in brain (Rat [27]): 544 ng/g
concentration in plasma (Rat [28]; 0.5 h): 1410 ng/mL
concentration in plasma (Rat [28]; 9 h): 26.1 ng/mL
Compound: OCCC(F)(F)C(F)(F)C(F)(F)C(F)(F)C(F)(F)C(F)(F)C(F)(F)C(F)(F)F [Fluorotelomer alcohol 8+2]

Compound: O=C(O)CSCC(=O)O [Thiodiglycolic Acid]
concentration in liver (Rat [29]): 80300 ng/g
concentration in thymus (Rat [30]): 2310 ng/g
concentration in plasma (Rat [31]): 16300 ng/mL
concentration in liver (Rat [32]): 70700 ng/g
concentration in heart (Rat [33]): 376 ng/g
concentration in plasma (Rat [34]): 790 ng/mL
concentration in heart (Rat [35]): 1310 ng/g

Compound: CCC1(c2ccccc2)C(=O)NC(=O)NC1=O [Phenobarbital]
concentration in plasma (Rat [36]): 800 ng/mL
